Results published in ChEMBL document CHEMBL3822360, “Synthesis of new thiazolo-celecoxib analogues as dual cyclooxygenase-2/15-lipoxygenase inhibitors: Determination of regio-specific different pyrazole cyclization by 2D NMR” (Eur J Med Chem, 2016).

Legend:
[1] = biological target: T1, Prostaglandin G/H synthase 1 (Ovis aries, UniProt P05979); test: Inhibition of ovine COX-1 assessed as reduction in PGF2-alpha formation using arachidonic acid as substrate by enzyme immunoassay
T1 sequence (P05979 whole entry): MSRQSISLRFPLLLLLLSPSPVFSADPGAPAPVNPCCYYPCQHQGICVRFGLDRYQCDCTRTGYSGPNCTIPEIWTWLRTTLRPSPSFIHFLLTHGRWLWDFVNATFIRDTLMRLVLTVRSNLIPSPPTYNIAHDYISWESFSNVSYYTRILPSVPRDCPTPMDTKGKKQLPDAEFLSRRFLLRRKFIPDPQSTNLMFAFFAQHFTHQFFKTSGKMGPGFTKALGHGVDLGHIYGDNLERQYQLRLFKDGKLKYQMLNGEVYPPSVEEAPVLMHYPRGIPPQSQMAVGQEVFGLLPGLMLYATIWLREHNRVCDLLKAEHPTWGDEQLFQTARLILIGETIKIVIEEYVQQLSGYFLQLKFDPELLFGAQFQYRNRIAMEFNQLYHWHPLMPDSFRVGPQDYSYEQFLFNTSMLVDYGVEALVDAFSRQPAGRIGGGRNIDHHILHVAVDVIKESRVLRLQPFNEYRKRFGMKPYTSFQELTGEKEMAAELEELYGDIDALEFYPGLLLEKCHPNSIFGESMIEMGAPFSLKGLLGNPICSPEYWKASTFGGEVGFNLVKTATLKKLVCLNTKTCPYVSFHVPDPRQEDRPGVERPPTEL

[2] = Inhibition of soybean 15-LOX using arachidonic acid as substrate by enzyme immunoassay; design: species or system Glycine max
How it was run: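 Soybean 15-LOX inhibition was measured with an EIA kit following the manufacturer's instructions, in 0.1 M Tris-HCl buffer, pH 7.4. Compounds were dissolved in minimal DMSO and diluted to final concentrations of 0.001–10 μM, including 1, 5 and 10 μM. IC50 (μM) is the mean of two determinations.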

Rattus norvegicus [3] = test: Anti-inflammatory activity in Wistar albino rat assessed as inhibition of carrageenan-induced paw edema at 50 mg/kg, po measured after 2 hrs relative to control; type: functional
How it was run: (§1)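 Adult male Wistar albino rats (100–150 g) were housed under a 12 h light cycle at 27 ± 2 °C with food and water. Paw edema was induced with carrageenan after oral dosing. […] Values are mean ± SEM, n = 5.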

Rattus norvegicus [4] = test: Anti-inflammatory activity in Wistar albino rat assessed as inhibition of carrageenan-induced paw edema at 50 mg/kg, po measured after 4 hrs relative to control; type: functional; how it was run: as §1
Rattus norvegicus [5] = test: Ulcerogenicity in Wistar albino rat assessed as damage in gastric mucosa at 50 mg/kg, po qd for 3 days measured 1 hr post last dose; type: toxicity, organism-based; conditions: in vivo
How it was run: (§2)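 Rats were fasted 18 h, then dosed orally once daily for 3 consecutive days. Compounds were given in DMSO; controls received 10% aqueous DMSO (v/v). Ulcer index is the sum of % ulcer incidence/10, mean number of ulcers per stomach and mean ulcer severity. Values are mean ± SEM.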

Rattus norvegicus [6] = test: Anti-inflammatory activity against Wistar albino rat model of carrageenan-induced paw edema assessed as reduction in paw thickness at 15 mg/kg, po measured after 2 hrs relative to control; type: functional; how it was run: as §1
Rattus norvegicus [7] = test: Anti-inflammatory activity in Wistar albino rat assessed as inhibition of carrageenan-induced paw edema 15 mg/kg, po measured after 4 hrs relative to control; type: functional; how it was run: as §1
Rattus norvegicus [8] = test: Ulcerogenicity in Wistar albino rat assessed as damage in gastric mucosa at 30.9 umol/kg, po qd for 3 days measured 1 hr post last dose; type: toxicity, organism-based; conditions: in vivo; how it was run: as §2

| Compound | IC50 [1] | IC50 [2] | inhibition in vivo at 50 mg/kg (Rattus norvegicus [3]) | inhibition in vivo at 50 mg/kg (Rattus norvegicus [4]) | UI (Rattus norvegicus [5]) | inhibition in vivo at 15 mg/kg (Rattus norvegicus [6]) | inhibition (INH) (Rattus norvegicus [7]) | UI (Rattus norvegicus [8]) |
| --- | --- | --- | --- | --- | --- | --- | --- | --- |
| COc1ccc(/C=C/C(=O)c2sc(-c3ccccc3)nc2C)cc1 | 8.6 µM | 7.4 µM | 43.8% | 46.9% | 4.08 | – | – | – |
| C/C(=N\Nc1ccc(S(N)(=O)=O)cc1)c1sc(-c2ccccc2)nc1C | 9.8 µM | 8.6 µM | 33.9% | 37.1% | 2.65 | – | – | – |
| C/C(=N\Nc1ccc(S(C)(=O)=O)cc1)c1sc(-c2ccccc2)nc1C | 5.4 µM | 6.35 µM | 27.4% | 28.1% | 3.87 | – | – | – |
| COc1ccc([C@@H]2CC(c3sc(-c4ccccc4)nc3C)=NN2c2ccc(S(N)(=O)=O)cc2)cc1 | 6.8 µM | 5.9 µM | 37.1% | 42.2% | 3.79 | – | – | – |
| Cc1ccc(-c2cc(C(F)(F)F)nn2-c2ccc(S(N)(=O)=O)cc2)cc1 [CELECOXIB] | – | – | – | – | – | 59.7% | 65.63% | 2.9 |
| Cc1ccc(Cl)c(Nc2ccccc2C(=O)O)c1Cl [MECLOFENAMATE SODIUM] | – | 5.64 µM | – | – | – | – | – | – |

Second part, led by results:

| IC50 [1] | IC50 [2] | Compound | inhibition in vivo at 50 mg/kg (Rattus norvegicus [3]) | inhibition in vivo at 50 mg/kg (Rattus norvegicus [4]) | UI (Rattus norvegicus [5]) | inhibition in vivo at 15 mg/kg (Rattus norvegicus [6]) | inhibition (INH) (Rattus norvegicus [7]) | UI (Rattus norvegicus [8]) |
| --- | --- | --- | --- | --- | --- | --- | --- | --- |
| 8.7 µM | 7.68 µM | Cc1nc(-c2ccccc2)sc1-c1ccnn1-c1ccc(S(=O)(=O)/N=C/N(C)C)cc1 | 53.2% | 51.6% | 2.93 | – | – | – |
| 4.8 µM | 3.98 µM | Cc1nc(-c2ccccc2)sc1-c1cc(C(F)(F)F)nn1-c1ccc(S(C)(=O)=O)cc1 | 53.2% | 51.6% | 2.78 | – | – | – |
| 9.8 µM | 8.68 µM | Cc1nc(-c2ccccc2)sc1-c1ccnn1-c1ccc(S(N)(=O)=O)cc1 | 54.8% | 54.7% | 2.48 | – | – | – |
| 6.3 µM | 5.41 µM | Cc1nc(-c2ccccc2)sc1-c1cc(C(F)(F)F)nn1-c1ccc(S(N)(=O)=O)cc1 | 53.2% | 57.8% | 2.67 | – | – | – |
| 5.8 µM | 4.71 µM | COc1ccc([C@@H]2CC(c3sc(-c4ccccc4)nc3C)=NN2c2ccc(S(C)(=O)=O)cc2)cc1 | 27.5% | 28.1% | 3.83 | – | – | – |
| 10.3 µM | 7.49 µM | Cc1nc(-c2ccccc2)sc1-c1ccnn1-c1ccc(S(C)(=O)=O)cc1 | 46.8% | 48.4% | 4.35 | – | – | – |
